Activity calls are given as the source filed them. The calls are words filed in the database; no cut-off is given here.
How the values were obtained:
Solanum lycopersicum [1] = test: Induction of resistance to Botrytis cinerea-induced Solanum lycopersicum (tomato) fruit Solanum lycopersicum cv. No. 4 Zhongshu gray mold disease assessed as increase in NO content at 1 mM preharvest treatment measured after 3 days relative to control; format: functional, organism-based
Method in brief: (§1)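 Plants received 1 mM L-arginine (5 mL) injected near the root, with a water control. Frozen fruit mesocarp was extracted in HEPES-KOH pH 7.6 buffer. For NO, extract was pretreated with catalase and SOD, oxyhemoglobin was added, and A550 was read at 37 °C against a buffer blank; results are given as μmol/g FW. NOS was measured by the hemoglobin assay on cytosolic/microsomal fractions. Three replicates.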

Solanum lycopersicum [2] = test: Induction of resistance to Botrytis cinerea-induced Solanum lycopersicum (tomato) fruit Solanum lycopersicum cv. No. 4 Zhongshu gray mold disease assessed as induction of defensive enzyme polyphenoloxidase activity at 1 mM preharvest treatment measured after 3 days relative to control; format: functional, organism-based
Method in brief: (§2)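 Plants received 1 mM L-arginine (5 mL) injected near the root, with a water control. Fruit mesocarp was extracted in phosphate pH 6.8 (PAL, PPO) or acetate pH 5 (CHI, GLU) buffer. Readouts: PAL, L-phenylalanine in borate pH 8.8, 30 °C 1 h, A290. PPO, 0.1 M catechol, ΔA420 over 3 min. CHI, colloidal chitin at 40 °C then snailase, A585. GLU, 0.4% laminarin at 37 °C 1 h, DNS, A500. Three replicates.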

Botrytis cinerea [3] = test: Effect on mycelial growth of Botryotinia fuckeliana relative to control; format: functional, organism-based
Method in brief: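 Mycelial growth on PDA containing 1 mM L-arginine in the molten agar. A 7 mm B. cinerea disk was placed at the centre of a 90 mm dish and incubated at 25 °C. Colony diameter was read at 2, 3 and 4 days. Inhibition (%) = (control diameter − treated diameter)/(control diameter − 7 mm) × 100. Triplicate plates; the experiment was run twice.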

Botrytis cinerea [4] = test: Induction of resistance to Botryotinia fuckeliana-induced tomato fruit Solanum lycopersicum cv. No. 4 Zhongshu gray mold disease assessed as disease incidence at 5 mM injected near root area measured after 3 days relative to control; format: functional
Method in brief: (§3)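 Plants received 5 mL of L-arginine (0.5, 1 or 5 mM) by injection at a cut near the root area, with distilled water as control; 30 plants per treatment. Green mature fruit were picked 0–12 days after treatment. Fruit were ethanol-sterilised and wounded at three equator sites, each receiving 10 μL of 2 × 10^5 conidia/mL. Fruit were kept at 25 °C, 90–95% RH. Incidence and lesion area (3.14 × (d/2)²) were scored at 4 days; three replicates.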

Botrytis cinerea [5] = test: Induction of resistance to Botryotinia fuckeliana-induced tomato fruit Solanum lycopersicum cv. No. 4 Zhongshu gray mold disease assessed as inhibition of lession area at 1 mM injected near root area measured after 12 days relative to control; format: functional; details: 288 h; method in brief: as §3
Solanum lycopersicum [6] = test: Induction of resistance to Botrytis cinerea-induced Solanum lycopersicum (tomato) fruit Solanum lycopersicum cv. No. 4 Zhongshu gray mold disease assessed as induction of defensive enzyme beta-1,3-glucanase activity at 1 mM preharvest treatment measured after 9 days relative to control; format: functional; method in brief: as §2
Solanum lycopersicum [7] = test: Induction of resistance to Botrytis cinerea-induced Solanum lycopersicum (tomato) fruit Solanum lycopersicum cv. No. 4 Zhongshu gray mold disease assessed as induction of defensive enzyme beta-1,3-glucanase activity at 1 mM preharvest treatment measured after 3 days relative to control; format: functional; method in brief: as §2
Solanum lycopersicum [8] = test: Induction of resistance to Botrytis cinerea-induced Solanum lycopersicum (tomato) fruit Solanum lycopersicum cv. No. 4 Zhongshu gray mold disease assessed as induction of total phenolics content at 1 mM preharvest treatment measured after 3 days relative to control; format: functional
Method in brief: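 Plants received 1 mM L-arginine (5 mL) injected near the root, with a water control. A685 was calibrated against […] and expressed as catechin equivalents (mg/100 g FW). Mean of three replicates.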

Solanum lycopersicum [9] = test: Induction of resistance to Botrytis cinerea-induced Solanum lycopersicum (tomato) fruit Solanum lycopersicum cv. No. 4 Zhongshu gray mold disease assessed as induction of defensive enzyme phenylalanine ammonialyase activity at 1 mM preharvest treatment measured after 9 days relative to control; format: functional, organism-based; method in brief: as §2
Botrytis cinerea [10] = test: Induction of resistance to Botryotinia fuckeliana-induced tomato fruit Solanum lycopersicum cv. No. 4 Zhongshu gray mold disease assessed as disease incidence at 1 mM injected near root area measured after 3 days relative to control; format: functional; method in brief: as §3
Solanum lycopersicum [11] = test: Induction of resistance to Botrytis cinerea-induced Solanum lycopersicum (tomato) fruit Solanum lycopersicum cv. No. 4 Zhongshu gray mold disease assessed as induction of defensive enzyme beta-1,3-glucanase activity at 1 mM preharvest treatment measured after 6 days relative to control; format: functional; method in brief: as §2
Botrytis cinerea [12] = test: Induction of resistance to Botryotinia fuckeliana-induced tomato fruit Solanum lycopersicum cv. No. 4 Zhongshu gray mold disease assessed as disease incidence at 5 mM injected near root area measured after 6 days relative to control; format: functional; method in brief: as §3
Botrytis cinerea [13] = test: Induction of resistance to Botryotinia fuckeliana-induced tomato fruit Solanum lycopersicum cv. No. 4 Zhongshu gray mold disease assessed as disease incidence at 0.5 mM injected near root area measured after 12 days relative to control; format: functional, organism-based; method in brief: as §3
Botrytis cinerea [14] = test: Induction of resistance to Botryotinia fuckeliana-induced tomato fruit Solanum lycopersicum cv. No. 4 Zhongshu gray mold disease assessed as disease incidence at 1 mM injected near root area measured after 12 days relative to control; format: functional, organism-based; method in brief: as §3
Botrytis cinerea [15] = test: Induction of resistance to Botryotinia fuckeliana-induced tomato fruit Solanum lycopersicum cv. No. 4 Zhongshu gray mold disease assessed as inhibition of lession area at 1 mM injected near root area measured after 9 days relative to control; format: functional; details: 216 h; method in brief: as §3
Solanum lycopersicum [16] = test: Induction of resistance to Botrytis cinerea-induced Solanum lycopersicum (tomato) fruit Solanum lycopersicum cv. No. 4 Zhongshu gray mold disease assessed as induction of defensive enzyme chitinase activity at 1 mM preharvest treatment measured after 3 days relative to control; format: functional; method in brief: as §2
Botrytis cinerea [17] = test: Induction of resistance to Botryotinia fuckeliana-induced tomato fruit Solanum lycopersicum cv. No. 4 Zhongshu gray mold disease assessed as disease incidence at 1 mM injected near root area measured after 6 days relative to control; format: functional; method in brief: as §3
Botrytis cinerea [18] = test: Induction of resistance to Botryotinia fuckeliana-induced tomato fruit Solanum lycopersicum cv. No. 4 Zhongshu gray mold disease assessed as disease incidence at 5 mM injected near root area measured after 12 days relative to control; format: functional, organism-based; method in brief: as §3
Botrytis cinerea [19] = test: Induction of resistance to Botryotinia fuckeliana-induced tomato fruit Solanum lycopersicum cv. No. 4 Zhongshu gray mold disease assessed as inhibition of lession area at 1 mM injected near root area measured after 3 days relative to control; format: functional; details: 72 h; method in brief: as §3
Botrytis cinerea [20] = test: Induction of resistance to Botryotinia fuckeliana-induced tomato fruit Solanum lycopersicum cv. No. 4 Zhongshu gray mold disease assessed as disease incidence at 0.5 mM injected near root area measured after 3 days relative to control; format: functional; method in brief: as §3
Botrytis cinerea [21] = test: Induction of resistance to Botryotinia fuckeliana-induced tomato fruit Solanum lycopersicum cv. No. 4 Zhongshu gray mold disease assessed as inhibition of lession area at 1 mM injected near root area measured after 6 days relative to control; format: functional; details: 144 h; method in brief: as §3
Botrytis cinerea [22] = test: Induction of resistance to Botryotinia fuckeliana-induced tomato fruit Solanum lycopersicum cv. No. 4 Zhongshu gray mold disease assessed as disease incidence at 0.5 mM injected near root area measured after 6 days relative to control; format: functional; method in brief: as §3
Solanum lycopersicum [23] = test: Induction of resistance to Botrytis cinerea-induced Solanum lycopersicum (tomato) fruit Solanum lycopersicum cv. No. 4 Zhongshu gray mold disease assessed as increase in NOS activity at 1 mM preharvest treatment measured after 3 days relative to control; format: functional, organism-based; method in brief: as §1

SMILES: N=C(N)NCCC[C@H](N)C(=O)O [ARGININE]
- Activity (Solanum lycopersicum [1]): Active
- Activity (Solanum lycopersicum [2]): Active
- Activity (Botrytis cinerea [3]): inactive
- Activity (Botrytis cinerea [4]): 37%
- inhibition in vivo at 1000 µM (Botrytis cinerea [5]): 85%
- fold change (FC) (Solanum lycopersicum [6]): 3.1
- fold change (FC) (Solanum lycopersicum [7]): 1.6
- fold change (FC) (Solanum lycopersicum [8]): 1.17
- Activity (Solanum lycopersicum [9]): Active
- Activity (Botrytis cinerea [10]): 16%
- fold change (FC) (Solanum lycopersicum [11]): 1.4
- Activity (Botrytis cinerea [12]): 38%
- Activity (Botrytis cinerea [13]): Active
- Activity (Botrytis cinerea [14]): Active
- inhibition in vivo at 1000 µM (Botrytis cinerea [15]): 90%
- fold change (FC) (Solanum lycopersicum [16]): 1.9
- Activity (Botrytis cinerea [17]): 18%
- Activity (Botrytis cinerea [18]): Active
- inhibition in vivo at 1000 µM (Botrytis cinerea [19]): 86%
- Activity (Botrytis cinerea [20]): 29%
- inhibition in vivo at 1000 µM (Botrytis cinerea [21]): 90%
- Activity (Botrytis cinerea [22]): 31%
- Activity (Solanum lycopersicum [23]): Active
